Measurements taken from ChEMBL document CHEMBL1123142, “1,2,4-Triazolo[4,3-a]quinoxaline-1,4-diones as antiallergic agents” (J Med Chem, 1985).
Several values for one entry are separate records, joined by “and”; a condition that tells them apart may be missing. Identical values can stand only once.

Key:
Rattus norvegicus [1] = experiment: Percent inhibitory activity in rat passive cutaneous anaphylaxis test at a dose of 25 mg/kg administered perorally; assay type: functional; settings: for inhibition in vivo at 25 mg/kg: Rattus norvegicus, po; for Inhibition: route oral, 25 mg/kg
Method in brief: (§1)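 Rats immunized i.m. with ovalbumin plus aluminum hydroxide, plus B. pertussis i.p., gave IgE antiovalbumin serum. Naive male Sprague-Dawley rats were sensitized intradermally at dorsal sites (1:20), with 48 h latency. Compound was given orally in 1% methylcellulose, 10 min before i.v. challenge with 4 mg ovalbumin in 1% Evans blue. Blued wheal areas were read at 30 min. Groups of 4–8; mean ± SE, Student's t test.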

Rattus norvegicus [2] = species on record: Rattus norvegicus; experiment: Concentration required to inhibit Antigen-induced release of Histamine from rat mast cells; assay type: functional, cell-based; settings: read-out: I50
Rattus norvegicus [3] = experiment: Effective dose against IgE-mediated cutaneous anaphylaxis in the rat after peroral administration; assay type: functional; settings: po; method in brief: as §1
Rattus norvegicus [4] = experiment: Effective dose against IgE-mediated cutaneous anaphylaxis in the rat after ip administration; assay type: functional
Rattus norvegicus [5] = experiment: Percent inhibitory activity in rat passive cutaneous anaphylaxis test at a dose of 10 mg/kg administered perorally; assay type: functional; settings: route oral; method in brief: as §1
Rattus norvegicus [6] = species on record: Rattus norvegicus; experiment: Concentration required to inhibit Antigen-induced release of Histamine from rat mast cells at 100 uM; assay type: functional; settings: Mast cell
Rattus norvegicus [7] = experiment: Percent inhibitory activity in rat passive cutaneous anaphylaxis test at a dose of 25 mg/kg, ip; assay type: functional; settings: route intraperitoneal

Cc1ccc2c(c1)n(C)c(=O)c1nnc(O)n12
inhibition in vivo at 25 mg/kg (Rattus norvegicus [1]): 18%
IC50 (Rattus norvegicus [2]): 6 µM

COc1cc2c(c(Cl)c1OC)n(C)c(=O)c1nnc(O)n12
inhibition in vivo at 25 mg/kg (Rattus norvegicus [1]): 27%
IC50 (Rattus norvegicus [2]): 35 µM

CCCn1c(=O)c2nn(C)c(=O)n2c2ccc(Cl)cc21
IC50 (Rattus norvegicus [2]): 1 µM
ED50 (Rattus norvegicus [3]): > 100 mg/kg

O=C([O-])c1cc(=O)c2c(OCC(O)COc3cccc4oc(C(=O)[O-])cc(=O)c34)cccc2o1.[Na+].[Na+] [CROMOLYN SODIUM]
ED50 (Rattus norvegicus [4]): 6 mg/kg

Cn1c(=O)c2nnc(O)n2c2ccccc21
inhibition in vivo at 25 mg/kg (Rattus norvegicus [1]): 38%
IC50 (Rattus norvegicus [2]): 40 µM
inhibition in vivo at 10 mg/kg (Rattus norvegicus [5]): 56%
ED50 (Rattus norvegicus [3]): 6 mg/kg

COc1ccc2c(c1)n(C)c(=O)c1nnc(O)n12
inhibition in vivo at 25 mg/kg (Rattus norvegicus [1]): 10%
IC50 (Rattus norvegicus [2]): 3 µM

CCCn1c(=O)c2nnc(O)n2c2ccc(Cl)cc21
inhibition in vivo at 25 mg/kg (Rattus norvegicus [1]): 53%
IC50 (Rattus norvegicus [2]): 0.4 µM
ED50 (Rattus norvegicus [3]): 3 mg/kg

CC(=O)n1nc2c(=O)n(C)c3ccccc3n2c1=O
Inhibition (Rattus norvegicus [1]): 27% and 63%
IC50 (Rattus norvegicus [2]): 25 µM

Cn1c(=O)c2nnc(O)n2c2ccc(O)cc21
inhibition in vivo at 25 mg/kg (Rattus norvegicus [1]): 20%
inhibition at 100 µM (Rattus norvegicus [6]): 29%

COC(=O)n1nc2c(=O)n(C)c3ccccc3n2c1=O
inhibition at 100 µM (Rattus norvegicus [6]): 30%

CCCn1c(=O)c2nn(CC(=O)OCC)c(=O)n2c2ccc(Cl)cc21
inhibition in vivo at 25 mg/kg (Rattus norvegicus [7]): 14%
inhibition at 100 µM (Rattus norvegicus [6]): 20%

Cn1c(=O)c2nn(S(C)(=O)=O)c(=O)n2c2ccccc21
inhibition in vivo at 25 mg/kg (Rattus norvegicus [1]): 25%
inhibition at 100 µM (Rattus norvegicus [6]): 2%

Cc1cccc2c1n(C)c(=O)c1nnc(O)n12
inhibition in vivo at 25 mg/kg (Rattus norvegicus [1]): 35%
Inhibition (Rattus norvegicus [1]): 53%
IC50 (Rattus norvegicus [2]): 17 µM

C=CCn1nc2c(=O)n(CCC)c3cc(Cl)ccc3n2c1=O
inhibition at 100 µM (Rattus norvegicus [6]): 20%

Cc1cc2c(cc1C)n1c(O)nnc1c(=O)n2C
IC50 (Rattus norvegicus [2]): 12 µM

CC(=O)c1ccc2c(c1)n(C)c(=O)c1nnc(O)n12
inhibition in vivo at 25 mg/kg (Rattus norvegicus [1]): 49%
IC50 (Rattus norvegicus [2]): 1 µM

Cn1c(=O)c2nnc(O)n2c2ccc(C(F)(F)F)cc21
inhibition in vivo at 25 mg/kg (Rattus norvegicus [1]): 52%
Inhibition (Rattus norvegicus [1]): 69%
IC50 (Rattus norvegicus [2]): 1 µM
ED50 (Rattus norvegicus [3]): 12 mg/kg

CCCn1c(=O)c2nn(C(C)=O)c(=O)n2c2ccc(Cl)cc21
inhibition in vivo at 25 mg/kg (Rattus norvegicus [7]): 42%
IC50 (Rattus norvegicus [2]): 0.1 µM

Cn1c(=O)c2nnc(O)n2c2cc(Cl)ccc21
inhibition in vivo at 25 mg/kg (Rattus norvegicus [1]): 42%
IC50 (Rattus norvegicus [2]): 0.4 µM

CC(=O)n1nc2c(=O)n(C(C)=O)c3ccccc3n2c1=O
inhibition in vivo at 25 mg/kg (Rattus norvegicus [1]): 36%
IC50 (Rattus norvegicus [2]): 10 µM

CC(=O)n1nc2c(=O)n(C)c3cc(C)c(C)cc3n2c1=O
inhibition in vivo at 25 mg/kg (Rattus norvegicus [1]): 26%
IC50 (Rattus norvegicus [2]): 43 µM

Oc1nc2ccccc2n2c(O)nnc12
inhibition in vivo at 25 mg/kg (Rattus norvegicus [1]): 40%
inhibition at 100 µM (Rattus norvegicus [6]): 20%

Cn1nc2c(=O)n(C)c3ccccc3n2c1=O
inhibition in vivo at 25 mg/kg (Rattus norvegicus [1]): 0%
inhibition at 100 µM (Rattus norvegicus [6]): 30%

Cn1c(=O)c2nnc(O)n2c2ccc(Cl)cc21
inhibition in vivo at 25 mg/kg (Rattus norvegicus [1]): 22%
IC50 (Rattus norvegicus [2]): 10 µM
ED50 (Rattus norvegicus [3]): > 125 mg/kg

CCCn1c(=O)c2nnc(O)n2c2ccccc21
inhibition in vivo at 25 mg/kg (Rattus norvegicus [1]): 58%
IC50 (Rattus norvegicus [2]): 8 µM
inhibition in vivo at 10 mg/kg (Rattus norvegicus [5]): 84%
ED50 (Rattus norvegicus [3]): 3 mg/kg

CCCn1c(=O)c2nn(C(=O)/C=C/c3ccccc3)c(=O)n2c2ccc(Cl)cc21
inhibition in vivo at 25 mg/kg (Rattus norvegicus [1]): 38%
IC50 (Rattus norvegicus [2]): 1 µM
ED50 (Rattus norvegicus [3]): > 100 mg/kg
